Screens from PubChem.
Hits are enriched below; roughly 2.3% of the tested compounds scored in any of these assays.
TAAR1 ag = human TAAR1 agonists, primary screen, Fluo-8 calcium fluorescence, CHO RD-HGA16 cells; Trace amine-associated receptor 1 (Homo sapiens), Q96RJ0; vehicle wells 0%, saturating PEA agonist 100%; activation, % at 3 µM; actives 0.99% (n = 360,000);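 active = activation above the mean activation of all test compounds in the run plus 3 SD, cut at about 38% in these data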
Target sequence (Q96RJ0 whole entry, looked up): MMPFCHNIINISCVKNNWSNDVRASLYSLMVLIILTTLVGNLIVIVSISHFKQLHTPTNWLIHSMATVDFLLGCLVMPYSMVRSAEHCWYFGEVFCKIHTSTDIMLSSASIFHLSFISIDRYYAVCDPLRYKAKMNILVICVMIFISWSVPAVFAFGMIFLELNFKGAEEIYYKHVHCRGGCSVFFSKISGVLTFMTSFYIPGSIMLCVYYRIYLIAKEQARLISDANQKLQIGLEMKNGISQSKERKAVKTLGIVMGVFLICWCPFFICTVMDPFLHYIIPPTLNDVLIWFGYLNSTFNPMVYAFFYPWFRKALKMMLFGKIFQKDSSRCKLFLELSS
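Benchmarks: low control DMSO, high control PEA (EC100); System: CHO RD-HGA16 cells carrying human TAAR1 plus Gα16; Detection: Fluo-8 fluorescence, 5 s baseline then 140 s kinetic read; Schedule: 17-24 h plating, Fluo-8 75 min 37 °C, 30 min RT; Read-out basis: % activation from peak over basal fluorescence ratio, DMSO-to-PEA scaled.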
V1R ag counter = agonists of human V1a receptor, primary screen, counter-screen for OXTR agonist project, fluorescence, CHO-V1R cells; Vasopressin V1a receptor (Homo sapiens), P37288; Fluo-8 calcium fluorescence, agonist mode; 0% DMSO, 100% 3 nM vasopressin; activation, % at 3 µM; actives 0.25% (n = 320,000);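 active = activation above the mean activation of all tested compounds plus 3 SD, per screening run, cut at about 20% in these data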;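 note: signal is peak over basal fluorescence ratio across a 100 second FLIPR read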
OXTR potentiator = human OXTR potentiators, primary screen, fluorescence, CHO-OTR cells, Fluo-8 calcium; Oxytocin receptor (Homo sapiens), P30559; Fluo-8 calcium fluorescence, potentiator mode; 0% = oxytocin EC15, 100% = EC100; activation, % at 3 µM; actives 0.061% (n = 320,000); AID 2445, 2010;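 active = activation above that plate's cutoff, the mean activation of tested compounds plus 3 SD, cut at about 6.6% in these data, passing the limit was not always enough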;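 note: 100% uses oxytocin at 75 nM as the full agonist control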
Target sequence (P30559 whole entry, looked up): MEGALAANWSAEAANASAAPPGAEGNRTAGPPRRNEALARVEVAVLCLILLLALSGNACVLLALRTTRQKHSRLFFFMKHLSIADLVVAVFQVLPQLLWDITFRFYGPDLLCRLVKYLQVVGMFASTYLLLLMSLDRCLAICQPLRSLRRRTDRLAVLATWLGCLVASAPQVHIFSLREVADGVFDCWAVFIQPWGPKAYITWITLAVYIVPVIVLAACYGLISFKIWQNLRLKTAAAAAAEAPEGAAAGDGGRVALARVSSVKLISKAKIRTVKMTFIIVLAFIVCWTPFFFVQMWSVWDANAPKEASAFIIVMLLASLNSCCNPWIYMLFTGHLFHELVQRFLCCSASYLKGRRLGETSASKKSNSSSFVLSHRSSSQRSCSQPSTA
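Assay system: CHO cell line stably expressing human OTR. Reagent: EC15 oxytocin agonist. Dosing: single dose, 3.0 µM nominal final compound concentration. Timing: compound 6 min at room temperature before oxytocin, 100 s read. Signal: kinetic Fluo-8 calcium fluorescence. Controls: oxytocin EC15 low and EC100 high.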
TAAR1 antagonist = human TAAR1 antagonists, primary screen, Fluo-8 calcium fluorescence, CHO RD-HGA16 cells | AID 624466, 2012 | actives 1.5% (n = 360,000) | antagonist | inhibition, % at 3 µM;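 active = inhibition above a per-plate cutoff, the mean inhibition of test compounds on that plate plus 3 SD, cut at about 49% in these data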;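 note: 0% = DMSO plus EC80 beta-PEA response and 100% = DMSO alone without agonist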
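Material: CHO RD-HGA16 cells bearing hTAAR1; compound dosing: one-point dosing, 3 µM nominal final; schedule: dye loading 75 min at 37 °C, then 30 min room temperature; measured by: calcium fluorescence with Fluo-8; control set: vehicle and agonist controls; replication: n of 1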
OXTR agonist = human OXTR agonists, primary screen, fluorescence, CHO-OTR cells, Fluo-8 calcium; Oxytocin receptor (Homo sapiens), P30559; Fluo-8 calcium fluorescence; normalized: DMSO 0%, oxytocin 100%; activation, % at 3 µM; actives 0.32% (n = 320,000); AID 2435, 2010;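 active = activation above the mean of all tested compounds plus 3 SD, cutoff set per screening run, cut at about 20% in these data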;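 note: peak over basal fluorescence ratio from a 100 s FLIPR kinetic read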
TAAR1 nonsel count = nonselective antagonists in TAAR1 counter-screen cells, counter-screen for hTAAR1 antagonist project, cell-based, fluorescence, calcium; shares compounds with TAAR1 antagonist; counterscreen cell line, antagonist mode; actives 77% (n = 2,400); inhibition, % at 3 µM; in the data active = inhibition above about 22%;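 note: CHO-Ga16 host cells stimulated with ATP at an EC80 level; 0% = agonist EC80 plus vehicle and 100% = vehicle without agonist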
TAAR1 antag conf = human TAAR1 antagonists, retest of hits, confirmation, cell-based, fluorescence | shares compounds with TAAR1 antagonist | TAAR1-expressing cells, fluorescence antagonist read-out | inhibition, % at 3 µM | actives 40% (n = 2,400); in the data active = inhibition above about 49%;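 note: CHO-Ga16 host cells challenged with agonist PEA near its EC80; 0% = agonist at EC80 plus vehicle and 100% = vehicle with no agonist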
Ga16 ag counter = calcium activation in Ga16-expressing cells, counter-screen for TAAR1 antagonist project, cell-based, fluorescence; shares compounds with TAAR1 antagonist; agonist counterscreen; activation, % at 3 µM; actives 18% (n = 2,400); AID 651953, 2012; in the data active = activation above about 12%;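 note: 0% = vehicle wells and 100% = saturating stimulus response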
TAAR1 ag counter = TAAR1 activation by candidate antagonists – cell-based, fluorescence, counter-screen for TAAR1 antagonist project. activation, % at 3 µM. actives 2% (n = 2,400). hTAAR1 cell line, agonist mode. shares compounds with TAAR1 antagonist. AID 651955, 2012; in the data active = activation above about 37%;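 note: CHO cells stably expressing TAAR1 with calcium dye readout; 0% = DMSO vehicle and 100% = full agonist response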
Numbers without * were called inactive; · = no result given.

SMILES	TAAR1 ag	V1R ag counter	OXTR potentiator	TAAR1 antagonist	OXTR agonist	TAAR1 nonsel count	TAAR1 antag conf	Ga16 ag counter	TAAR1 ag counter
COCc1ccc(C(=O)Nc2cccc(S(=O)(=O)N(C)c3ccccc3)c2)cc1	10	7	-12	53*	11	32*	38	8	5
CCN(CC)S(=O)(=O)c1ccc(N2CCOCC2)c(NC(=O)c2c3c(nc4ccccc24)CCC3)c1	13	3	-4	56*	-2	18	36	7	7
C/C(=N\NC(=O)c1ccc2c(c1)OCO2)c1ccc(NC(=O)CCCC(=O)O)cc1	0	·	·	-7	·	·	·	·	·
CC1=C(CC[C@@H](C)CO)OC2CC3C4CCC5CC(O)CCC5(C)C4CC(=O)C3(C)C12 (stereo partly specified)	17	1	-9	76*	4	29*	52*	11	19
CC(C)C(=O)NC(=S)Nc1ccc(S(=O)(=O)N(C)Cc2ccccc2)cc1	6	1	-19	69*	-2	34*	50*	7	-2
O=c1c2cc(F)ccc2sn1-c1ccc(F)cc1	·	14	-10	·	18	·	·	·	·
Cc1csc(N2CCN(c3cc4nc(-c5ccncc5)[nH]c4cc3Cl)CC2)n1	16	1	-3	58*	3	30*	39	10	9
CC(C)(C)NC(=O)COC(=O)c1c2c(nc3ccccc13)CCC2	8	-1	-8	60*	-1	27*	41	7	6
CC1(C(=O)Nc2cccc3c2CCCC3)CCN1C(=O)Cc1ccccc1Cl (stereo unspecified)	4	·	·	22	·	·	·	·	·
O=C(Cc1nnc(NC(=O)Nc2ccc(Cl)cc2)s1)NCc1ccccc1	19	1	-3	30	1	·	·	·	·
CC(C)=CCC/C(C)=C/CN1C(=O)N(c2ccc(F)cc2)[C@H]2C[C@@H](c3ccccc3)[C@@H](C)[C@@H](C(=O)N3CCOCC3)C[C@H]21	2	·	·	65*	·	35*	59*	1	1
COc1cccc(NC(=O)CN(C)C(=O)c2cc(-c3ccccc3)nc3ccccc23)c1	12	0	-7	70*	-1	34*	51*	9	7
COc1cc2nc(N(CCCN(C)C)C(=O)c3ccc(S(=O)(=O)N4CCc5ccccc5C4)cc3)sc2cc1OC	22	11	-3	-3	17	·	·	·	·
N#Cc1ccccc1S(=O)(=O)N1CCN(CC(=O)Nc2ccccc2C(=O)NC2CC2)CC1	14	1	-2	56*	-1	24*	47	8	10
Cc1ccc(-c2cc(C(=O)N3CCN(c4ccc(O)cc4)CC3)c3ccccc3n2)cc1	14	2	-5	65*	1	35*	43	10	8
Cc1ccc2nc(-c3ccc(CN4CCC(c5nc6ccccc6[nH]5)CC4)cc3)c(-c3ccccc3)nc2c1	32	·	·	73*	·	46*	60*	15*	21
CC(=O)c1ccc(-c2ccc(C(=O)N3CCC(C(N)=O)CC3)o2)cc1	2	0	-4	-8	0	·	·	·	·
O=C(NC(=S)Nn1cnnc1)c1ccccc1Br	1	1	-3	-4	0	·	·	·	·
CCOc1ccc(/C=C/C(O)=C2/C(=O)NC3(C)CC2c2ccccc2O3)cc1OC (stereo unspecified)	12	0	-16	60*	-2	27*	49*	10	23
CCOC(=O)C1=C(C)NC(C)=C(C(=O)OCCNC(=O)c2cccnc2)C1c1cccc([N+](=O)[O-])c1 (stereo unspecified)	·	0	2	·	0	·	·	·	·
CN(c1ccccc1)c1nc(-n2ccnc2)nc(-n2ccnc2)n1	4	1	-11	6	-2	·	·	·	·
CCOC(=O)c1sc2nc(CSc3ccccc3)nc(N3CCC(C(N)=O)CC3)c2c1C	22	1	-8	39	0	·	·	·	·
Cc1ccc(OCC(O)CNCc2ccccc2)cc1C (stereo unspecified)	6	2	-11	-28	4	·	·	·	·
CC1(c2nnc(-c3cccc(Cl)c3)o2)CC(c2c(Cl)cccc2Cl)=NO1 (stereo unspecified)	7	0	-3	64*	-2	22*	35	1	1
O=C(OC1CCCCC1=O)c1ccc(F)c(S(=O)(=O)N2CCOCC2)c1 (stereo unspecified)	·	0	-6	·	1	·	·	·	·
SMILES	TAAR1 ag	V1R ag counter	OXTR potentiator	TAAR1 antagonist	OXTR agonist	TAAR1 nonsel count	TAAR1 antag conf	Ga16 ag counter	TAAR1 ag counter
COc1ccc(-c2[nH]c3ccccc3c2SCCNC(=O)c2ccccc2)cc1	2	0	-7	70*	0	23*	41	5	5
Cc1ccccc1Cn1nc(C)c(NC(=O)c2noc3c2CC(C(C)(C)C)CC3)c1C (stereo unspecified)	6	-1	-3	-12	-1	·	·	·	·
CCc1nc(SCC(=O)NCCc2ccccc2)n[nH]1	33	0	1	75*	0	-2	70*	0	49*
COc1cccc(C2c3[nH]c4ccccc4c3C[C@H]3C(=O)N(c4ccccc4C(=O)N4CCC(C(=O)O)CC4)C(=O)N23)c1 (stereo partly specified)	1	0	-2	-8	-1	·	·	·	·
Cc1nc2ccccc2c(=O)n1/N=C/c1ccccc1O	-2	1	-2	7	2	·	·	·	·
O=C(Nc1ccccc1N1CCN(C(=O)c2ccc(Cl)cc2)CC1)c1ccc(Br)cc1	6	0	-3	18	1	·	·	·	·
COC(=O)C1(CC2CC(c3cccc(Br)c3)=NO2)CCN(C(=O)OC(C)(C)C)CC1 (stereo unspecified)	12	3	-14	71*	-2	29*	64*	5	7
COc1ccccc1-n1c(SC(C)C(=O)NCC2CCCO2)nc2cc(Cl)ccc2c1=O (stereo unspecified)	-1	-1	1	-16	-1	·	·	·	·
COC(=O)C1=C(C)N(Cc2ccc(C(F)(F)F)cc2)C(=NCc2ccccc2)NC1c1ccc(Cl)cc1 (stereo unspecified)	17	·	·	43	·	·	·	·	·
